Measured values published in ChEMBL document CHEMBL1157311, “Aurilides B and C, cancer cell toxins from a Papua New Guinea collection of the marine cyanobacterium Lyngbya majuscula” (2006).
The source made the active and inactive calls. The calls are words filed in the database; no cut-off is given here.

Experiments:
NCI-H522 = assay: Growth inhibition of human NCI-H522 cells; format: functional
KM12 = assay: Growth inhibition of human KM12 cells; format: functional
NCI/ADR-RES = assay: Growth inhibition of human NCI/ADR-RES cells; format: functional
U-251 = assay: Growth inhibition of human U251 cells; format: functional
DU-145 = assay: Growth inhibition of human DU145 cells; format: functional
COLO 205 = assay: Growth inhibition of human COLO205 cells; format: functional
ACHN = assay: Growth inhibition of human ACHN cells; format: functional
SF-295 = assay: Growth inhibition of human SF295 cells; format: functional
SN12C = assay: Growth inhibition of human SN12C cells; format: functional
MOLT-4 = assay: Growth inhibition of human MOLT4 cells; format: functional
M14 = assay: Growth inhibition of human M14 cells; format: functional
EKVX = assay: Growth inhibition of human EKVX cells; format: functional
SF-539 = assay: Growth inhibition of human SF539 cells; format: functional
[1] = Cytotoxicity against mouse Neuro2a cells after 48 hrs by MTT assay; format: functional; settings: N2a, read-out: LC50 (the source's name)
Outline: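 Cells seeded at 6000/well and grown 24 h, then given test chemicals dissolved in DMSO and diluted in serum-free medium (DMSO under 0.5% final). Viability read by MTT reduction after 48 h exposure; LC50 reported. Method follows Alley et al.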

SNB-75 = assay: Growth inhibition of human SNB75 cells; format: functional
Hs-578T = assay: Growth inhibition of human HS578T cells; format: functional
[2] = Growth inhibition of human OVACR4 cells; format: functional
SW-620 = assay: Growth inhibition of human SW620 cells; format: functional; settings: read-out: pLC50 (the source's name) (converted)
A10 = assay: Disruption of microfilament in rat A10 cells at 2.9 uM after 24 hrs by rhodamine-phalloidin assay; format: functional, cell-based
Outline: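 A-10 smooth muscle cells grown on glass coverslips in BME with 10% fetal calf serum and exposed 24 h. Fixed in 3% paraformaldehyde, permeabilised with 0.2% Triton X-100, reduced with NaBH4, then stained 45 min with 100 nM TRITC-phalloidin for actin and with DAPI for DNA. Microfilament network scored by fluorescence microscopy.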

[3] = Growth inhibition of human […] cells; format: functional
[4] = Growth inhibition of human OVACR5 cells; format: functional
786-0 = assay: Growth inhibition of human 786-0 cells; format: functional
[5] = Growth inhibition of human RPMI8266 cells; format: functional
NCI-H460 = assay: Growth inhibition of human NCI-H460 cells; format: functional; settings: read-out: pLC50 (the source's name) (converted)
HOP-92 = assay: Growth inhibition of human HOP92 cells; format: functional
LOX IMVI = assay: Growth inhibition of human LOX IMVI cells; format: functional
HCC 2998 = assay: Growth inhibition of human HCC2998 cells; format: functional
TK-10 = assay: Growth inhibition of human TK10 cells; format: functional
UACC-62 = assay: Growth inhibition of human UACC62 cells; format: functional
CAKI-1 = assay: Growth inhibition of human CAKI1 cells; format: functional
HT-29 = assay: Growth inhibition of human HT29 cells; format: functional
[6] = read-out: pLC50 (the source's name) (converted)

CC/C=C(\C)[C@H]1OC(=O)[C@H](C)N(C)C(=O)[C@H](C(C)C)NC(=O)CN(C)C(=O)[C@H]([C@H](C)CC)N(C)C(=O)[C@H](C(C)C)NC(=O)[C@@H]([C@@H](C)CC)OC(=O)/C(C)=C/C[C@H](O)[C@@H]1C [AURILIDE B]
GI50 (NCI-H522): < 10 nM
CC50 (NCI-H522; [6]): > 100000 nM
TGI (NCI-H522; read-out: pTGI): < 10 nM
GI50 (KM12): < 10 nM
CC50 (KM12; [6]): > 100000 nM
TGI (KM12; read-out: pTGI): > 100000 nM
GI50 (NCI/ADR-RES): < 10 nM
CC50 (NCI/ADR-RES; [6]): < 10 nM
TGI (NCI/ADR-RES; read-out: pTGI): < 10 nM
GI50 (U-251): < 10 nM
TGI (U-251; read-out: pTGI): < 10 nM
GI50 (DU-145): < 10 nM
CC50 (DU-145; [6]): < 10 nM
TGI (DU-145; read-out: pTGI): < 10 nM
GI50 (COLO 205): < 10 nM
CC50 (COLO 205; [6]): > 100000 nM
TGI (COLO 205; read-out: pTGI): > 100000 nM
GI50 (ACHN): < 10 nM
CC50 (ACHN; [6]): > 100000 nM
GI50 (SF-295): < 10 nM
CC50 (SF-295; [6]): > 100000 nM
TGI (SF-295; read-out: pTGI): < 10 nM
GI50 (SN12C): < 10 nM
GI50 (MOLT-4): < 10 nM
CC50 (MOLT-4; [6]): < 10 nM
TGI (MOLT-4; read-out: pTGI): < 10 nM
GI50 (M14): < 10 nM
CC50 (M14; [6]): < 10 nM
TGI (M14; read-out: pTGI): < 10 nM
GI50 (EKVX): < 10 nM
CC50 (EKVX; [6]): < 10 nM
TGI (EKVX; read-out: pTGI): < 10 nM
GI50 (SF-539): < 10 nM
CC50 (SF-539; [6]): < 10 nM
TGI (SF-539; read-out: pTGI): < 10 nM
CC50 [1]: 10 nM
CC50 (SNB-75; [6]): 83200 nM
TGI (SNB-75; read-out: pTGI): < 10 nM
CC50 (Hs-578T; [6]): > 100000 nM
TGI (Hs-578T; read-out: pTGI (converted)): 708 nM
GI50 [2]: < 10 nM
CC50 [2, 6]: > 100000 nM
TGI ([2]; read-out: pTGI): < 10 nM
CC50 (SW-620): > 100000 nM
Activity (A10): Active
GI50 [3]: < 10 nM
TGI ([3]; read-out: pTGI): < 10 nM
GI50 [4]: < 10 nM
CC50 [4, 6]: < 10 nM
TGI ([4]; read-out: pTGI): < 10 nM
GI50 (786-0): < 10 nM
CC50 (786-0; [6]): < 10 nM
TGI (786-0; read-out: pTGI): < 10 nM
GI50 [5]: < 10 nM
CC50 [5, 6]: > 100000 nM
TGI ([5]; read-out: pTGI): < 10 nM
CC50 (NCI-H460): 77600 nM
GI50 (HOP-92): < 10 nM
CC50 (HOP-92; [6]): 58900 nM
TGI (HOP-92; read-out: pTGI): < 10 nM
GI50 (LOX IMVI): < 10 nM
GI50 (HCC 2998): < 10 nM
CC50 (HCC 2998; [6]): < 10 nM
TGI (HCC 2998; read-out: pTGI): < 10 nM
GI50 (TK-10): < 10 nM
CC50 (TK-10; [6]): < 10 nM
TGI (TK-10; read-out: pTGI): < 10 nM
GI50 (UACC-62): < 10 nM
TGI (UACC-62; read-out: pTGI): < 10 nM
GI50 (CAKI-1): < 10 nM
TGI (CAKI-1; read-out: pTGI): < 10 nM
GI50 (HT-29): < 10 nM
